Laboratory results: PMC2841442 (Journal of Medicinal Chemistry, 2010)
pIC50: −log10 of the molar value.

Key:
NRP1 (PAE/NRP1 cells) [1] = biological target: T1, NRP1 (PAE/NRP1 cells) (Homo sapiens, UniProt O14786); assay: Inhibition of 125I-VEGF-A165 binding to PAE/NRP1 cells; conditions: 100 μM compound; 0.1 nM 125I-VEGF-A165; mean ± SEM, three experiments
In short: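 Porcine aortic endothelial cells stably expressing NRP1 (Ham's F12, 10% FBS, hygromycin B) were grown to confluence. They received test compound (0.1−100 μM), then 0.1 nM 125I-VEGF-A165 (1200−1800 Ci/mmol). Nonspecific binding was taken with 100-fold excess unlabeled VEGF. IC50 was fitted from competition curves for compounds giving >70% inhibition at 100 μM. Three independent experiments in triplicate, mean ± SEM.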

HUVECs = assay: VEGF-induced HUVEC migration; format: cell-based, human; conditions: 100 μM; VEGF 25 ng/mL; 4 h
In short: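 HUVECs were pretreated 30 min with test compound or DMSO, then 1.5 × 10^5 cells in EBM/0.1% BSA were loaded into collagen I-coated transwell inserts (8 μm pores). Bottom wells held VEGF at 25 ng/mL, or medium control. Plates ran 4 h at 37 °C. Migrated underside cells were stained and counted in four fields at ×100. Three independent experiments in duplicate, mean ± SEM.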

A549 cells = assay: A549 cell viability; format: cell-based, human
In short: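 A549 cells kept in RPMI 1640 with L-glutamine, seeded at 4 × 10^3 cells/well in serum-free medium with graded 5-FU or paclitaxel, with or without test compound at 100 μM. After 44 h, XTT was added for a further 4 h (48 h total). Formazan was read at 490 nm against 595 nm reference. Three independent experiments in triplicate, mean ± SEM.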

NRP1 (PAE/NRP1 cells) [2] = biological target: T1, NRP1 (PAE/NRP1 cells); conditions: read-out: IC50, 125I-VEGF-A binding to PAE/NRP1 and tumor cells; cited from earlier work

T1 sequence (O14786 22-923): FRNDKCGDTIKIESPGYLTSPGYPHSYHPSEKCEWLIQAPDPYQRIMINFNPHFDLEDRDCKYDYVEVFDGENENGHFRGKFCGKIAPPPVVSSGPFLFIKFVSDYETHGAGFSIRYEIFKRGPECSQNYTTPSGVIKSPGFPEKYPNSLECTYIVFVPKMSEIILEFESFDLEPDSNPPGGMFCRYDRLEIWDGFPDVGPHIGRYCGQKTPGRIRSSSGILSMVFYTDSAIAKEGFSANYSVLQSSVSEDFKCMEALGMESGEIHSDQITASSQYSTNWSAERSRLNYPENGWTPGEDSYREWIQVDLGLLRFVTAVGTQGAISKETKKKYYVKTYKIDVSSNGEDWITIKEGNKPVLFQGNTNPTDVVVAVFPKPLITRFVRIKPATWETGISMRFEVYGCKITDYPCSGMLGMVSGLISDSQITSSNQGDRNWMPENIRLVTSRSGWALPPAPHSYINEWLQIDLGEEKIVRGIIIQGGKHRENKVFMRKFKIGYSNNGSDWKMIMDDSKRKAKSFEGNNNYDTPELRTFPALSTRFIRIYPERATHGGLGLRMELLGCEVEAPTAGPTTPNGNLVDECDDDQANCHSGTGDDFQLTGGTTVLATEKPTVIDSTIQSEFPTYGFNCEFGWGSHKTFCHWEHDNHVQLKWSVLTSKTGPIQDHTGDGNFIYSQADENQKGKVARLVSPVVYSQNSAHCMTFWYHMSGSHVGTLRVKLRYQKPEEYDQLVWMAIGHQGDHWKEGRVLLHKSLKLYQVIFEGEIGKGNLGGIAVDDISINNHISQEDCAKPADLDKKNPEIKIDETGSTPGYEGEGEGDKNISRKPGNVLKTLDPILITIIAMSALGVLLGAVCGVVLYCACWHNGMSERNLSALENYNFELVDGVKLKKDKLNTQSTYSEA

inhibition of 125I-VEGF binding to PAE/NRP1 cells at 100 μM (NRP1 (PAE/NRP1 cells) [1]) [%] | Compound | other results
51 ± 7.9 | H-kPAR-OH [Compound 18] | –
– | N=C(N)NCCC[C@H](NC(=O)c1sccc1NS(=O)(=O)c1cccc2nsnc12)C(=O)O [Compound 2, (S)-2-(3-(Benzo[c][1,2,5]thiadiazole-4-sulfonamido)thiophene-2-carboxamido)-5-guanidinopentanoic Acid] | VEGF-A induced migration of HUVECs (HUVECs): significantly reduced; A549 cell viability (A549 cells; 48 h incubation): significant reduction; enhancement of the cytotoxic effect of 5-fluorouracil (A549 cells; A549 cells, 100 μM 2): ~10 fold; enhancement of the cytotoxic effect of paclitaxel (A549 cells; A549 cells, 100 μM 2): approximately 4 fold
– | 1: bicyclic peptide corresponding to the C-terminal 28 amino acids of VEGF-A165 [Compound 1] | pIC50 (NRP1 (PAE/NRP1 cells) [2]): 5.52 to 5.70
19 ± 7.6 | H-KPAQ-OH [Compound 24] | –
22 ± 1.2 | H-KPAK-OH [Compound 23] | –
36 ± 5.1 | H-KPaR-OH [Compound 19] | –
22 ± 9.5 | H-KPAr-OH [Compound 22] | –
